The values that follow come from ChEMBL document CHEMBL2331302, “Selection of heptapeptides that bind helix 69 of bacterial 23S ribosomal RNA” (Bioorg Med Chem, 2013).

The source made the active and inactive calls. The calls are words filed in the database; no cut-off is given here.

Experiment [1] in a line: Binding affinity to Escherichia coli A-site 16s rRNA at pH 7 after 30 mins by ESI-MS analysis. The settings on record: read-out: Kd(app). Summed up: (§1)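 ESI-MS titration of free amidated peptide (0–120 μM) with 1–3 μM RNA (50 μL) in 150 mM ammonium acetate, pH 7.0 or 5.2, 25% 2-propanol. Summed peak areas of complexes (1:1, 1:2, Na+/K+ adducts) over free plus complexed RNA give fraction bound, either per charge state (4−, 5−) or all states. Apparent Kd comes from a quadratic fit, three independent experiments.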

A short description of experiment [2]: Binding affinity to Escherichia coli helix 31 at pH 7 after 30 mins by ESI-MS analysis. The settings on record: read-out: Kd(app). Summed up:
as §1

Experiment [3] can be described thus: Binding affinity to human H69 RNA at pH 7 after 30 mins by ESI-MS analysis. Conditions: read-out: Kd(app). Summed up:
as §1

The test system of experiment [4] is Escherichia coli. Nature of the experiment: Ratio of apparent Kd for wild type Escherichia coli H69-UUU RNA at 4- charge state at pH 5.2 to apparent Kd for wild type Escherichia coli H69-UUU RNA at 4- charge state at pH 7. The essentials:
(§2)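 The ratio compares apparent Kd for the 4− charge-state 1:1 complex from ESI-MS titrations at pH 5.2 and pH 7.0. Conditions: 150 mM ammonium acetate, 25% 2-propanol, 1–3 μM RNA, 0–120 μM amidated peptide, quadratic fit.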

Experiment [5] has as its system Escherichia coli. Kind of experiment: Ratio of apparent Kd for wild type Escherichia coli H69 RNA at 4- charge state at pH 5.2 to apparent Kd for wild type Escherichia coli H69 RNA at 4- charge state at pH 7. Summed up:
as §2

Experiment [6] in a line: Binding affinity to wild type Escherichia coli H69 RNA at 4- charge state at pH 5.2 after 30 mins by ESI-MS analysis. Conditions: read-out: Kd(app). Summed up: as §1
A short description of experiment [7]: Binding affinity to Escherichia coli H69-UUU RNA at 4- charge state at pH 5.2 after 30 mins by ESI-MS analysis. Conditions: read-out: Kd(app). Summed up:
as §1

The subject of experiment [8] is Escherichia coli. Kind of experiment: Selectivity ratio of apparent Kd for Escherichia coli H69-2(pseudouridine)U RNA at 4- charge state at pH 7 to apparent Kd for wild type Escherichia coli H69 RNA at 4- charge state at pH 7. Summed up: (§3)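 The ratio compares apparent Kd for each RNA with that for modified wild-type H69, both for 1:1 complexes from ESI-MS at pH 7.0. Conditions: 150 mM ammonium acetate, 25% 2-propanol, 1–3 μM RNA, 0–120 μM amidated peptide, fraction bound fitted by a quadratic equation.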

Experiment [9] concerns Escherichia coli. Kind of experiment: Selectivity ratio of apparent Kd for Escherichia coli H69-pseudouridineUpseudouridine RNA at 4- charge state at pH 7 to apparent Kd for wild type Escherichia coli H69 RNA at 4- charge state at pH 7.
Experiment [10] has as its system Escherichia coli. Nature of the experiment: Selectivity ratio of apparent Kd for Escherichia coli H69-U2(pseudouridine) RNA at 4- charge state at pH 7 to apparent Kd for wild type Escherichia coli H69 RNA at 4- charge state at pH 7. Summed up:
as §3

Experiment [11] has as its system Escherichia coli. Kind of experiment: Selectivity ratio of apparent Kd for Escherichia coli H69-UUU RNA at 4- charge state at pH 7 to apparent Kd for wild type Escherichia coli H69 RNA at 4- charge state at pH 7. Summed up: as §3
The nature of experiment [12]: Binding affinity to Escherichia coli H69-2(pseudouridine)U RNA at 4- charge state at pH 7 after 30 mins by ESI-MS analysis. Conditions: read-out: Kd(app). The essentials: as §1
A short description of experiment [13]: Binding affinity to Escherichia coli H69-pseudouridineUpseudouridine RNA at 4- charge state at pH 7 after 30 mins by ESI-MS analysis. The settings on record: read-out: Kd(app). Summed up: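 ESI-MS on a tandem quadrupole instrument: 1–3 μM RNA with 0–120 μM amidated peptide in 150 mM ammonium acetate, pH 7.0, 25% 2-propanol. Summed peak areas of free RNA and 1:1 complex (with Na+/K+ adducts) at the 4− charge state were used to get the fraction bound. Apparent Kd came from a quadratic-equation non-linear fit. Three independent experiments were run.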

Experiment [14] in a line: Binding affinity to Escherichia coli H69-U2(pseudouridine) RNA at 4- charge state at pH 7 after 30 mins by ESI-MS analysis. The settings on record: read-out: Kd(app). Summed up:
as §1

Experiment [15] in a line: Binding affinity to Escherichia coli H69-UUU RNA at 4- charge state at pH 7 after 30 mins by ESI-MS analysis. The settings on record: read-out: Kd(app). Summed up:
as §1

Experiment [16] can be described thus: Selectivity ratio of apparent Kd for human H69 RNA at pH 7 to apparent Kd for wild type Escherichia coli H69 RNA at pH 7. Summed up: as §3
For experiment [17], the system named is Escherichia coli. Kind of experiment: Selectivity ratio of apparent Kd for Escherichia coli A-site 16s rRNA at pH 7 to apparent Kd for wild type Escherichia coli H69 RNA at pH 7. Summed up: as §3
Experiment [18] concerns Escherichia coli. Kind of experiment: Selectivity ratio of apparent Kd for Escherichia coli helix 31 at pH 7 to apparent Kd for wild type Escherichia coli H69 RNA at pH 7. Summed up: as §3
The subject of experiment [19] is Escherichia coli. Nature of the experiment: Binding affinity to wild type Escherichia coli Qdot-labeled H69 RNA after 16 hrs by fluorescein-based bead assay. The essentials: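 1 nM fluorescein-H69 was pre-incubated 1 h with 1 nM anti-fluorescein Qdot 655, then with beads for 16 h at 4 °C. Beads were washed, and red and green per-bead pixel intensities (1–255 scale) quantified against no-peptide beads.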

For experiment [20], the species on record is Homo sapiens. Nature of the experiment: Binding affinity to human 5'-fluorescein-tagged 18s RNA after 24 hrs by fluorescein-based bead assay. The essentials:
(§4)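 TentaGel beads carrying peptide with a free N-terminus were blocked 3 h in SuperBlock (PBS, 0.05% Tween-20) and water-washed. About 10–12 beads were incubated with 15 μL of 1 μM 5′-fluorescein-labelled RNA in 10 mM HEPES for 24 h at 4 °C with shaking, repeated 4× with fresh RNA. Beads were water-washed and imaged by fluorescence microscopy. Peptide-free beads gave background.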

The species named for experiment [21] is Homo sapiens. Kind of experiment: Binding affinity to human 5'-fluorescein-tagged TAR RNA after 24 hrs by fluorescein-based bead assay. The essentials: as §4
Experiment [22] has as its system Escherichia coli. Kind of experiment: Binding affinity to wild type Escherichia coli 5'-fluorescein-tagged H69 RNA after 24 hrs by fluorescein-based bead assay relative to control. Summed up:
as §4

Experiment [23] has as its system Escherichia coli. Nature of the experiment: Selectivity ratio of Kd for Escherichia coli H69-UUU RNA to Kd for wild type Escherichia coli H69 RNA.

For H-NQVANHQ-NH2, the Kd in [1] was determined as 49 µM; in [2], 33 µM; in [3], 50 µM; in experiment [6], 34 µM; in experiment [7] it was 31 µM; in experiment [12], 28 µM. For the same compound, the Kd in experiment [13] turned out to be 28 µM; in experiment [14] it was 28 µM; in experiment [15], 19 µM. The Ratio turned out to be 1.6 with Escherichia coli [4] and 2.8 with Escherichia coli [5]. The Selectivity ratio with Escherichia coli [8] was found to be 2.3; in the experiment with Escherichia coli [9], 2.3; in the experiment on Escherichia coli [10], 2.3; with Escherichia coli [11], 1.6; in experiment [16], 4; in the experiment on Escherichia coli [17], 4. In addition, in the experiment with Escherichia coli [18], the Selectivity ratio was 3.
H-NQVANHQ-OH: the result in the experiment with Escherichia coli [19] and with Escherichia coli [22] was Active. Moreover, the result in the experiment listed under Homo sapiens [20] and in the experiment filed under Homo sapiens [21] was inactive.
As to `NC[C@@H]1O[C@H](O[C@H]2[C@@H](O)[C@H](O[C@@H]3[C@@H](O)[C@H](N)C[C@H](N)[C@H]3O[C@H]3O[C@H](CO)[C@@H](O)[C@H](O)[C@H]3N)O[C@@H]2CO)[C@H](N)[C@@H](O)[C@@H]1O`, the Selectivity ratio in the experiment on Escherichia coli [23] was found to be 2.
Take H-STYTSVS-OH: the outcome in the experiment on Escherichia coli [19], in the experiment filed under Homo sapiens [21] and in the experiment on Escherichia coli [22] was Active.
